# Test: Toxicity liver stage against HepG2, at 10uM
# Format: cell-based
# Design: test concentration 10 uM, cell line HepG2-A16-CD81EGFP
# Conditions: human, HepG2-A16-CD81EGFP cells; read-out: INHIBITION
# Method in brief: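 Uninfected HepG2-A16-CD81EGFP cells, 3 × 10^3 per well, 1536-well, plated on prespotted compound at 10 μM final, parasite-free screening media added to match infected plates; puromycin 10 μM positive, DMSO 0.5% negative; run in parallel with 48 h PbLuc assay at 37 °C, 5% CO2; viability by CellTiter-Glo luminescence, normalized to controls.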
row,Structure (SMILES),cytotoxicity at 10 µM [%]
1,Cn1c(=O)c2c(n3ncnc13)NC(=O)CC2c1cccc(F)c1 (centres undefined),2.05
2,CC(C)(CNc1ccc(S(=O)(=O)C(F)F)cc1)N1CCOCC1,26.7
3,Cc1ccc(C(=O)N(C)CC(=O)NCC(F)(F)F)cn1,-4.46
4,CO[C@@H]1CN(c2ccccc2)S(=O)(=O)[C@@]12CCN(Cc1cncs1)C2,5.63
5,CO[C@H]1CN(c2ccccc2)S(=O)(=O)[C@@]12CCN(Cc1ccccc1)C2,-4.86
6,O=S(=O)(Nc1cnc(N2CCOCC2)nc1)c1ccc(Cl)cc1,-5.82
7,O=C(NCC1CCCCC1)c1nnn(-c2ccc(Br)cc2)n1,-0.895
8,COC1(CNS(=O)(=O)c2ccccc2Br)CCSC1 (centres undefined),-8.26
9,Cn1cnnc1S(=O)(=O)C1CCN(C(=O)c2cccs2)CC1,6.03
10,Cc1ccc(N2N=C(C(N)=O)S(=O)(=O)c3cccnc32)cc1,4.28
11,CN(C)C(=O)N1Cc2nnn(C)c2C(COCC2CC2)C1 (centres undefined),-10.7
12,Cc1sc(NC(=O)CCC(=O)O)c(C(N)=O)c1-c1ccc(Cl)cc1Cl,15.6
13,CC(C)(C)C(=O)N1CCCC1c1nc(O)cc(-c2ccccn2)n1 (centres undefined),-1.26
14,CN1CC(=O)N(c2cccnc2)Cc2c(NC3CC3)ncnc21,5.28
15,Cc1cc(C(=O)NCc2ccc(F)cc2)c2c(C3CCNC3)noc2n1 (centres undefined),7.08
16,O=C(c1ccc(Cl)cc1)N1CCC(N2CCOC2=O)CC1,7.72
17,N#CCCN1CCN(S(=O)(=O)c2ccc(Cl)s2)CC1,14.7
18,O=C(NCCN1CCOCC1)c1cnc(-c2ccccc2F)s1,0.277
19,Cc1ccc(C(=O)NS(=O)(=O)Cc2ccc(F)cc2)cc1S(C)(=O)=O,-7.36
20,Cc1ccc(C)c(CC(=O)NC2CCS(=O)(=O)CC2)c1,-9.56
21,CNS(=O)(=O)Cc1cccc(CNCc2ccsc2)c1,11.7
22,CN(C)CCN(C)S(=O)(=O)Cc1ccc(Br)cc1,0.936

row,Structure (SMILES),cytotoxicity at 10 µM [%]
1,Cc1noc(NCc2cn(C)nc2-c2cccnc2)n1,6.87
2,CCCNC(=O)C(C)NC(=O)Nc1ccccc1SC(F)F (centres undefined),5.09
3,CC(C(=O)N1CCN(C(=O)c2ccc(F)cc2F)CC1)n1ccnc1 (centres undefined),1.63
4,Cc1ccc(C(=O)N2CCN(C(=O)C(C)n3ccnc3)CC2)cc1F (centres undefined),3.72
5,c1cc(CN2CCc3cncnc3C2)c2c(c1)OCCO2,-3.67
6,CN(C)S(=O)(=O)c1cccc(CNc2cc(CO)ccc2Cl)c1,5.36
7,Cc1noc(CCCNS(=O)(=O)N2CCCC2c2ccco2)n1 (centres undefined),-7.88
8,Cn1cccc1-c1nnc(C2(c3ccc4c(c3)OCO4)CCOCC2)o1,20.3
9,CNC(=O)COc1cccc(CNC(=O)c2c(C)noc2C)c1,-4.93
10,CNC(=O)C1CCCN(C(=O)OC)C1 (centres undefined),-6.06
11,CCCN1CCC(N2CCN(c3cc(C)nc(COC)n3)CC2)CC1,-0.332
12,CC(=O)c1ccc(Cl)c(Cl)c1OCC(=O)NCC(F)(F)F,-1.2
13,Cc1cc(NCc2ccc(S(N)(=O)=O)cc2)nc(C)n1,-2.08
14,Cc1cc(C(C)(O)CNC(=O)OC(C)(C)C)c(C)o1 (centres undefined),10.5
15,Cc1ncc(CNCC(=O)NCC(F)(F)F)n1-c1ccccc1,5.57
16,Cn1cc(C2COC3(CCN(C(=O)c4ccn(C)n4)CC3)C2)cn1 (centres undefined),-66.5
17,CN(C)C(=O)NC1COC2(CCN(Cc3ccc(N(C)C)cc3)CC2)C1 (centres undefined),-77
18,O=C(NCCN1CCOCC1)C1=NOC2(CCN(Cc3nccs3)C2)C1 (centres undefined),-79.3
19,COCC(=O)NCc1cc(=O)n2c(n1)CN(Cc1ccsc1)CCC2,0.281
20,Cc1noc([C@H]2C[C@@H]3CCN(C(=O)C4CCOCC4)C[C@H]3O2)n1,7.62
21,O=C(C1CCOC1)N1CCc2ncc(CNc3ccccn3)n2CC1 (centres undefined),0.0499
22,CN(Cc1n[nH]c2c1CCCC2)c1cc(N2CCOCC2)nc(N)n1,-7.7

row,Structure (SMILES),cytotoxicity at 10 µM [%]
1,Cc1ccnn1CCC(=O)N(Cc1ccsc1)CC(C)C,-57.4
2,CS(=O)(=O)NC1CCN(CCOCc2ccccc2)CC1,2.84
3,Cc1cc(CNC(=O)c2cc(COc3cncc(Cl)c3)on2)n[nH]1,16.1
4,CCN1CC(c2ccccc2)CC2(CCN(Cc3ncc[nH]3)CC2)C1 (centres undefined),8.25
5,CN(Cc1nc(Cc2cccc(C(F)(F)F)c2)no1)CC1CCCCO1 (centres undefined),3.64
6,O=C(Nc1ccc(-c2ccccc2)cc1)N1C[C@@H]2CNC[C@]2(C(=O)O)C1,-44.7
7,CCC[C@@H]1CN(Cc2nnc(-c3cccc(F)c3)o2)C[C@H]1NC(C)=O,0.833
8,Cc1nccn1CCCN1CCCC(c2nccn2CC2CCC2)C1 (centres undefined),-13.7
9,Cc1cc(NC(C)Cc2cccs2)n2nccc2n1 (centres undefined),1.22
10,CC(C)SCC(=O)NCc1cc2n(n1)CCCN(C1CCCCC1)C2,2.37
11,CS(=O)(=O)c1cnc(CC2CC2)nc1C1CCCNC1 (centres undefined),-33.5
12,CC[C@@H](CO)NC(=O)c1coc(COc2ccc3sc(C)nc3c2)n1,4.67
13,Cc1cccc(C)c1NC(=O)c1cccc(CN2CCCC2C)c1 (centres undefined),4.73
14,CC(C)NC(=O)[C@@H]1C[C@H](N)CN1C(=O)C1(c2ccc(Cl)cc2)CCC1,3.92
15,Cc1cc(C)n(C2CCN(c3ncnc4c3CCNCC4)C2)n1 (centres undefined),7.82
16,Cc1[nH]nc(CCC(=O)NCC2CCCN(C3CCCC3)C2)c1C (centres undefined),-7.7
17,Cc1c(Cl)cc(C(=O)NCCc2ncnn2C)cc1Cl,6.07
18,Cc1cc(C)cc(N2CCN(Cc3cccnc3)CC2=O)c1,5.02
19,Cc1ccccc1OC(C(=O)N1CCC2(CC1)CN(C)C(=O)O2)C(C)C (centres undefined),-52.4
20,O=C(C1CNCCN1C(=O)CCc1cccnc1)N1CCOCC1 (centres undefined),4.82
21,Nc1nc(Cn2ccnc2-c2cc(CN3CCCC3)cs2)cs1,1.4
22,CCN(Cc1cnc(NCc2ccccc2)nc1)C1CCS(=O)(=O)C1 (centres undefined),-15.3

row,Structure (SMILES),cytotoxicity at 10 µM [%]
1,CCC(=O)N1CCC(n2cc(C(C)(C)O)nn2)CC1,3.92
2,CN(Cc1ncc[nH]1)c1nc(-c2ccccn2)nc2c1CCNCC2,-0.796
3,C=C(C)CNCC1(O)CCCN(Cc2ccc(F)c(F)c2)C1=O (centres undefined),-1.12
4,COc1cc(-c2cc(NC3CCCC3)nc3[nH]ccc23)nc(N)n1,10.2
5,Cc1[nH]c(-c2ccccc2)nc1C(=O)N1CCC2(CCCO2)CC1,2.8
6,Cc1nc(N2CCC(C(O)c3nccn3C)CC2)c2nc(C)oc2n1 (centres undefined),-2.22
7,CCCN(Cc1nccn1C)C(=O)c1cc(C)nc(C)n1,2.37
8,Cc1cnn(C(C)C2CC2)c1NC(=O)c1ccco1 (centres undefined),-1.19
9,O=C(CCC(F)(F)F)N1CCN(Cc2ccncc2)[C@@H]2CS(=O)(=O)C[C@@H]21,-2.11
10,COc1ccc(C(=O)C2CCCN(c3cc(C#N)ccn3)C2)cc1OC (centres undefined),-0.312
11,Cc1cc(-c2nn(C)c(Cl)c2CN2CCOCC(O)C2)no1 (centres undefined),-14.8
12,Cn1cc(CN2CC[C@@H]3[C@@H](CCC(=O)N3CCC3=CCCCC3)C2)cn1,-8.68
13,CCc1cc(C(F)(F)F)c2c(C)nn(CC(=O)O)c2n1,0.77
14,CC1CCCCN1c1nc2c(c(=O)[nH]1)CCN(Cc1cccnc1)C2 (centres undefined),-6.15
15,CN(c1ccncn1)C1CC2(CCN(C(=O)c3cccs3)C2)C1 (centres undefined),-5.05
16,CCc1ncc2c(n1)CN(Cc1nnc(Cc3ccccc3)o1)CC2,-3.04
17,Cc1occc1C(=O)N1CCCN(Cc2nccn2C(C)C)CC1,-9.24
18,O=C(NCc1nn(-c2ccccc2)c2c1CCC2)NC1CCC(O)CC1 (centres undefined),-7.75
19,Cn1cc(C2CCCN2Cc2csc(C3CCCC3)n2)cn1 (centres undefined),8.3
20,Clc1ccccc1-c1nnc(CNCCn2cccn2)o1,1.4
21,Cc1cc(CN(C)C(=O)c2ccc(OC(C)C)nc2)no1,-15.3
22,COc1ccc(C(=O)N2CCC(Nc3ccc(C)nn3)CC2)cc1,-8.51

row,Structure (SMILES),cytotoxicity at 10 µM [%]
1,COCc1nc(C(=O)N2CCCC2c2cccs2)cs1 (centres undefined),-5.16
2,CCc1nnc2n1CCN(C(=O)c1cc(Br)c[nH]1)C2,-7.93
3,CCc1nc(C2CCCN(C(=O)c3cn(C)nc3C)C2)no1 (centres undefined),-14.5
4,Cn1ccc(CN2CCC(NC(=O)Cc3ccccc3)CC2)cc1=O,-9.75
5,O=C1CCC(C(=O)NCc2nn(-c3ccccc3)c3c2CCC3)CN1 (centres undefined),-10.1
6,O=C(NCc1nn(-c2ccccc2)c2c1CCC2)N1CCSCC1,-4.89
7,Cc1cc(CN2CCC(c3ccnn3CCO)CC2)no1,-11.2
8,O=C(NCCN1CCOCC1)c1n[nH]c(=O)c2ccccc12,0.376
9,CC(O)CN1CCN(C(=O)c2ccc(Cn3cccn3)cc2)CC1 (centres undefined),-1.45
10,O=C(O)c1ccc(S(=O)(=O)Nc2ccc(Cl)c(F)c2)c(F)c1,-14.3
11,CCN1CCC(NC(=O)CN2CCc3c(ncn3C)C2)CC1,1.85
12,CCN(Cc1ccc2c(c1)OCCO2)C(=O)NCc1cc[nH]n1,1.54
13,CCc1nc(CN2CCCN(C(=O)CCSC)CC2)cs1,-5.41
14,c1csc(-c2noc(C3CCCNC3)n2)c1 (centres undefined),-2.5
15,Cc1ccc(CN(CCCn2ccnc2)Cc2c[nH]cn2)s1,-4.99
16,Cc1cccc(CN2CCC3(CCN(Cc4ccccn4)C3)C2=O)c1 (centres undefined),12
17,O=C1CC[C@H]2[C@H](CCN2Cc2ccccn2)N1CC1CCOCC1,3.59
18,Cc1nn(C)c(Cl)c1CNCc1cccnc1N1CCOCC1,-4.17
19,c1cncc(-c2nnn3c2COCC(CNCC2CCOCC2)C3)c1 (centres undefined),-75.4
20,Cc1noc(C)c1CN1C[C@@H]2COC[C@@H](CC(=O)N3CCCCO3)[C@@H]2C1,-72.4
21,CN1C[C@@H]2C[C@H](C(=O)Nc3cccnc3)[C@H](C1)O2,-71.1
